# From PubChem BioAssay
# Sampled rows, rich in hits. Any-hit rate of the full collection: about 2.3%.
# Scp-1 inhibitor = Scp-1 phosphatase inhibitors, primary screen, biochemical, colorimetric, uHTS; Carboxy-terminal domain RNA polymerase II polypeptide A small phosphatase 1 (Homo …; Recombinant Scp1, phosphopeptide, malachite green phosphate absorbance; inhibition, % at 20 µM; actives 0.88% (n = 340,000);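 active means inhibition above about 50% at 20 µM, limit read from the data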;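 further: plate controls were DMSO wells with enzyme for no effect and wells lacking enzyme for full effect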
# Target sequence (Q9GZU7 76-261 limits assumed): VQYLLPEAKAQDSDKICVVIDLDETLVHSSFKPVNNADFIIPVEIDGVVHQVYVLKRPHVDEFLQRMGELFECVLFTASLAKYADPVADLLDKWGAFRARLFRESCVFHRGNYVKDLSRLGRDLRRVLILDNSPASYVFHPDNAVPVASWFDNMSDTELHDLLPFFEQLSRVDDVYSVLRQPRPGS
#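 System: SCP-1 catalytic domain; Reagent: Phospho 17-mer peptide substrate; Doses: one concentration, 20 µM, with 1.0% DMSO; Incubation: 45 min room-temperature reaction, 5 min colour, 30 min stabiliser; Signal: Phosphate-binding colour reagent, absorbance read at 630 nm.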
# NadD block = inhibitors of S. aureus NadD, primary screen, biochemical, colorimetric, uHTS; Nicotinate-nucleotide adenylyltransferase NadD (Staphylococcus aureus N315); purified NadD enzyme, colorimetric absorbance read-out; inhibition, % at 20 µM; actives 0.78% (n = 360,000); in the data active means inhibition above about 26%
# DNMT1 inh = human DNMT1 methyltransferase inhibitors, primary screen, biochemical, molecular beacon, fluorescence, HinP1I cleavage, uHTS | DNA (cytosine-5)-methyltransferase 1 (Homo sapiens), P26358 | inhibition (reported as % activation of signal), % at 10 µM | actives 0.83% (n = 360,000); in the data active means inhibition above about 50%
# STEP block = STEP phosphatase inhibitors, primary screen, biochemical, fluorescence intensity, uHTS; Tyrosine-protein phosphatase non-receptor type 5 (Homo sapiens), P54829; recombinant STEP, OMFP fluorogenic substrate; inhibition, % at 20 µM; actives 0.25% (n = 360,000); AID 588621, 2011;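 active means inhibition at 20 µM, scaled per plate between control wells, above about 37%, limit read from the data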;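 further: 0% = DMSO with enzyme and substrate and 100% = substrate only without enzyme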
#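 System: STEP phosphatase, cell-free reaction; Buffer or medium: Bis-Tris pH 6.0 buffer with DTT, detergent; Incubation: 20 min at room temperature, dark; Measured by: fluorescence, 480/540 nm.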
# LMPTP inh = LMPTP phosphatase inhibitors, primary screen, biochemical, fluorescence intensity, uHTS; recombinant LMPTP-A, OMFP fluorogenic substrate; inhibition, % at 20 µM; actives 0.22% (n = 360,000); AID 651560, 2012;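 active means compounds that cut the enzyme signal by at least half of the control window in the single-dose screen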;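 further: plate controls were DMSO wells with enzyme plus substrate for no effect and substrate without enzyme for full effect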
# Target sequence (P24666 whole entry, looked up): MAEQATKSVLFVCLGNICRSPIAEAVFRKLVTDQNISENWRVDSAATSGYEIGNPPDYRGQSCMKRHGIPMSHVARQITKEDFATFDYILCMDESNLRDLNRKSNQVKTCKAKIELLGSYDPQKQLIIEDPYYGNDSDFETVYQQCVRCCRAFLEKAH
#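 Test system – LMPTP-A phosphatase enzyme · Quantity – 0.625 nM LMPTP-A final · Reagent – OMFP substrate, 400 µM final · Dosing – one test concentration per compound, 20 µM, with 3% DMSO overall · Timing – 50 min enzyme reaction at room temperature, protected from light · Detection – fluorescence intensity · Controls – substrate-only low control, DMSO enzyme-plus-substrate high control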
# SUMO1-SIM PPI = modulators of SUMO1 protein-protein interactions, primary screen, biochemical, uHTS; Small ubiquitin-related modifier 1 (Homo sapiens), P63165; SUMO1 binding to a labelled peptide, TR-FRET, 1 h; inhibition, % at 20 µM; actives 0.33% (n = 360,000); AID 602429, 2012; in the data active means inhibition above about 37%
# Target sequence (P63165 whole entry, looked up): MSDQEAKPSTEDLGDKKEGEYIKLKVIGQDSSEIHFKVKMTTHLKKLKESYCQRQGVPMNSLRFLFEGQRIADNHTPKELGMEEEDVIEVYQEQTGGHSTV
# NadD inh conf = inhibitors of S. aureus NadD, confirmation, biochemical, colorimetric, single concentration. shares compounds with NadD block. purified S. aureus NadD, colorimetric enzyme assay. inhibition, % at 20 µM. actives 13% (n = 2,000). AID 624309, 2012; in the data active means inhibition mostly above about 42%, no sharp cut-off; inactive means mostly below about 42%
# * marks the source's active call; other numbers are inactive results; . = no result given.
SMILES,Scp-1 inhibitor,NadD block,DNMT1 inh,STEP block,LMPTP inh,SUMO1-SIM PPI,NadD inh conf
Cc1ccccc1S(=O)(=O)Cc1ccc(C(=O)NCCCN2CCC(C)CC2)o1,-6,-6,3,-3,-3,1,.
COCCn1c(C)cc(C2=NNC(=Nc3ccc(Cl)cc3Cl)SC2)c1C,1,36*,-15,0,-3,1,3
COc1ccc(-c2csc(NC(=O)c3cc(-c4cccs4)nc4ccccc34)n2)c(OC)c1,2,34*,-8,2,0,1,10
O=C(CSc1nc2c(cnn2-c2ccc(F)cc2)c(=O)[nH]1)N1N=C(c2cccs2)CC1c1ccc(F)cc1 (configuration not stated),.,54*,7,-4,3,5,1
CSc1ccc(/C=C2\C(=N)N3N=C(CC(=O)N4CCOCC4)SC3=NC2=O)cc1,19,5,1,-2,0,-1,.
Cc1cc(=O)oc2cc(NC(=O)C3CCCC3)ccc12,-4,-1,3,-3,0,-6,.
Cc1nc(N2CCN(S(=O)(=O)c3ccccc3)CC2)c2cc(-c3ccccc3)sc2n1,17,41*,-4,0,1,-3,4
COc1ccc(C2CC(c3ccccc3)=NN2C(=O)CN2N=NC3C(=O)N(c4cccc(F)c4)C(=O)C32)cc1 (configuration not stated),0,40*,-8,2,1,-1,8
O=C(O)c1nn(Cc2ncc(-c3cccc(Cl)c3)o2)c(=O)c2ccccc12,-5,34*,-10,2,1,-6,16
Cc1c(C(=O)OC/C(O)=C(\C#N)c2nc3ccccc3[nH]2)oc2ccc(Br)cc12,1,43*,11,-2,-1,3,4
Cc1ccnc(NC(=O)CSc2ccccn2)c1,-2,-5,2,2,-2,-10,.
COc1ccc(C)cc1Nc1nc(-c2c[nH]c3ccccc23)cs1,-1,39*,-30,2,3,-3,36
Cc1ccc(-n2nc3c(c2NC(=O)/C=C\c2ccc4c(c2)OCO4)CSC3)cc1,-13,41*,2,2,3,5,62*
CCCC(C(=O)NCc1ccco1)N(Cc1ccco1)C(=O)CNS(=O)(=O)c1ccccc1 (configuration not stated),-9,-7,2,-3,-1,11,.
C[C@@H]1O[C@H](C2CC2)Cc2[nH]c(=S)[nH]c(=O)c21,.,5,.,.,-4,1,.
CCOc1cc(/C=N\NC(=O)Cn2nc([N+](=O)[O-])cc2C)ccc1OCc1cccc2ccccc12,-13,38*,18,1,3,-4,-5
N#Cc1ccsc1NC(=O)C1CC(=O)N(Cc2ccccc2)C1 (configuration not stated),-5,-1,-2,0,-1,5,.
O=C(CN1C(=O)NC2(CCCC2)C1=O)Nc1cc(S(=O)(=O)N2CCCCC2)ccc1Cl,-2,-1,-1,0,-1,-2,.
COc1ccccc1-n1c(=O)c(C#N)c(-c2ccc([N+](=O)[O-])cc2)c2cc(C(=O)c3ccccc3O)cnc21,-14,38*,-7,3,2,-22,12
O=C(CCCC(=O)NN=Cc1ccccc1Cl)NN=Cc1ccccc1Cl,-8,5,-6,2,1,-12,.
Nc1c(C(=O)Nc2ccc(Br)cc2)sc2nc(-c3ccco3)ccc12,9,51*,-3,-1,7,18,10
COc1ccc(NC(=O)c2c(Nc3ccccc3)sc(C(=O)c3ccc(F)cc3)c2N)cc1,-14,33*,-18,-3,3,-15,-1
CCC(C)c1ccccc1N1CC(C(=O)NCCc2ccc(OC)c(OC)c2)CC1=O (configuration not stated),-5,1,-1,-2,-2,2,.
COc1cccc(N2CCN(C(=O)C3CCC(=O)N(C4CCCCCC4)C3)CC2)c1 (configuration not stated),5,-4,0,2,0,2,.
COc1ccc(/C=C2\SC(=O)N(CC(=O)Nc3cccc(C)c3)C2=O)cc1O,3,1,-7,1,0,-4,.
SMILES,Scp-1 inhibitor,NadD block,DNMT1 inh,STEP block,LMPTP inh,SUMO1-SIM PPI,NadD inh conf
Cc1ccc(-c2cnc3c(Nc4cccc(OC(F)(F)C(F)F)c4)nccn23)cc1,.,5,-6,-1,4,1,.
COCCn1c(=NC(=O)c2ccc(S(=O)(=O)N3CCOCC3)cc2)sc2cc(S(N)(=O)=O)ccc21,-10,5,-1,-1,2,-7,.
O=C(C[C@H]1CC[C@@H](NS(=O)(=O)c2ccccc2)[C@@H](CO)O1)NCc1ccc(Cl)c(Cl)c1,.,.,.,.,3,7,.
Cc1cc(/C=N/NC(=O)c2cc3ccccc3o2)c(C)n1C,-8,35*,-12,4,2,5,19
COC(=O)NC1CCC(CC2CCC(NC(=O)OC)CC2)CC1 (configuration not stated),-5,1,2,8,0,0,.
NS(=O)(=O)c1ccc(CNC(=S)Nc2ccc(F)c(Cl)c2)cc1,-9,-3,-1,-2,2,4,.
Cc1ccc(Nc2nnc(SCC(O)=C(C#N)c3nc4ccccc4[nH]3)s2)c(C)c1,-10,31*,-24,-2,-1,19,60*
CCN1CCN(Cc2ccc(NC(=O)c3ccc(C)c(NC(=O)c4cc(-c5ccc(Br)cc5)n[nH]4)c3)cc2C(F)(F)F)CC1,4,32*,-19,0,0,-42,-9
COc1ccc(N2CCN(C(CNC(=O)C(=O)NCCCO)c3ccco3)CC2)cc1 (configuration not stated),-4,1,-1,-1,0,-4,.
COC(=O)c1c(NC(=O)c2ccc(C)c(S(=O)(=O)Nc3ccccc3C)c2)sc2c1CCCC2,-4,22*,-5,1,3,2,-7
O=C(N[C@H]1C/C=C\C[C@H](CC(=O)N(CCO)Cc2ccccc2)C(=O)N[C@H](Cc2c[nH]c3ccccc23)COC1=O)OCC1c2ccccc2-c2ccccc21,-3,32*,1,0,2,4,17
Cn1c(=O)c2[nH]c(Nc3ccccc3)nc2n(C)c1=O,-8,3,0,-1,-1,4,.
COc1cc(/C=C/C(=O)OCC(=O)N2CCN(C(=O)c3ccco3)CC2)ccc1O,-3,-1,7,-4,-1,-10,.
Cc1noc(C)c1-c1ccc(C(=O)N2CCN(C)CC2)c2occc12,.,-1,1,-4,-2,1,.
